Structures can show the parent of a compound that is named as a salt.
Key:
[1] = target: T1, Sodium-dependent dopamine transporter (Homo sapiens, UniProt Q01959); assay: Displacement of [125I]-RTI-55 from Dopamine transporter expressed in HEK293 cells; format: cell-based
How it was run: (§1)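 Membranes from HEK293 cells expressing the human transporter (grown to 80% confluence, lysed in 2 mM HEPES/1 mM EDTA, spun at 30000g). 10–15 µg protein was preincubated 10 min with compound in Krebs-HEPES pH 7.4 containing pargyline, tropolone, glucose and ascorbate. Nonspecific binding: 5 µM mazindol (DAT) or 5 µM imipramine (SERT). IC50 converted to Ki by Cheng-Prusoff.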

[2] = target: T2, Sodium-dependent serotonin transporter (Homo sapiens, UniProt P31645); assay: Inhibition of [3H]5-HT uptake in HEK293 cells expressing human serotonin transporter; format: functional, cell-based
How it was run: (§2)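 HEK293 cells expressing the human transporter were grown to confluence, triturated in Krebs-HEPES and preincubated 10 min with compound (six concentrations). Uptake was started with [3H]serotonin or [3H]dopamine at 20 nM final and stopped after 10 min by filtration over PEI-presoaked GF/C filters. Nonspecific uptake: 5 µM imipramine (SERT) or 5 µM mazindol (DAT). IC50 from triplicate curves, 2–3 independent determinations.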

[3] = target: T3, Sodium-dependent noradrenaline transporter (Homo sapiens, UniProt P23975); assay: Inhibition of [3H]norepinephrine uptake in HEK293 cells expressing human norepinephrine transporter; format: functional, cell-based
[4] = target: T1, Sodium-dependent dopamine transporter; assay: Inhibition of [3H]dopamine uptake in HEK293 cells expressing human dopamine transporter; format: functional, cell-based; how it was run: as §2
[5] = target: T2, Sodium-dependent serotonin transporter; assay: Displacement of [125I]RTI-55 from human Serotonin transporter expressed in HEK293 cells; format: cell-based; how it was run: as §1
[6] = target: T3, Sodium-dependent noradrenaline transporter; assay: Displacement of [125I]RTI-55 from human Norepinephrine transporter expressed in HEK293 cells; format: cell-based

T2 sequence (P31645 whole entry): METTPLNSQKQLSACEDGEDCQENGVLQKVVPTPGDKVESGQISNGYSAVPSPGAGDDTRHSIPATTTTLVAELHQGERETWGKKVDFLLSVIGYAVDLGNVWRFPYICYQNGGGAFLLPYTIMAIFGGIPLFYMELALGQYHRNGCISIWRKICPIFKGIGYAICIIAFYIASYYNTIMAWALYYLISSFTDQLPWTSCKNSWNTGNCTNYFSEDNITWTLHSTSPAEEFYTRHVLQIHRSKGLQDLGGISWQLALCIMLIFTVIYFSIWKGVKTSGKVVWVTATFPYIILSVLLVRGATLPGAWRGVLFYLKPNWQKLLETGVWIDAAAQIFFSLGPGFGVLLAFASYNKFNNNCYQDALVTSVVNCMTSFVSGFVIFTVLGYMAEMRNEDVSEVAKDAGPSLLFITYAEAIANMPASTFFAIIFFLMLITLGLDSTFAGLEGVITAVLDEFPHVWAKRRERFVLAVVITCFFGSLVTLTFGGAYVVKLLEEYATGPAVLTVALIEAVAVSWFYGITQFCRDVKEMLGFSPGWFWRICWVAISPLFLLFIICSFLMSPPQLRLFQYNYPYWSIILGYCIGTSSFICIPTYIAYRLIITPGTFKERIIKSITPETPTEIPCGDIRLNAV
T3 sequence (P23975 whole entry): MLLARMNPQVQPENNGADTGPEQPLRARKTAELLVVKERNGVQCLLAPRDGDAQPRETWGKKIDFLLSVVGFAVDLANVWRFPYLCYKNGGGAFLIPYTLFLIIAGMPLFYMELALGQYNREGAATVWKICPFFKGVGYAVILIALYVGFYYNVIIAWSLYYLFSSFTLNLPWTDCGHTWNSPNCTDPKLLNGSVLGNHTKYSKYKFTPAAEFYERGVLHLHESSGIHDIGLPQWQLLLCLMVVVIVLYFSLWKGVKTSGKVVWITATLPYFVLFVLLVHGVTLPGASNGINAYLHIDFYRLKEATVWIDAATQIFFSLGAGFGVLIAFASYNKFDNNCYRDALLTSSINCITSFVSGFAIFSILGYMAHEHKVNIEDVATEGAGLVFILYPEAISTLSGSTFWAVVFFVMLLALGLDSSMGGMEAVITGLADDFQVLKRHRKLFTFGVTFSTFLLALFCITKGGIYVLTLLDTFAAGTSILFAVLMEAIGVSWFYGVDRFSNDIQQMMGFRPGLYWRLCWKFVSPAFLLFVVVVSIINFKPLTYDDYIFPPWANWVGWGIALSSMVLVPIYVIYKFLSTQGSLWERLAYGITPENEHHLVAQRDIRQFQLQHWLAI
T1 sequence (Q01959 whole entry): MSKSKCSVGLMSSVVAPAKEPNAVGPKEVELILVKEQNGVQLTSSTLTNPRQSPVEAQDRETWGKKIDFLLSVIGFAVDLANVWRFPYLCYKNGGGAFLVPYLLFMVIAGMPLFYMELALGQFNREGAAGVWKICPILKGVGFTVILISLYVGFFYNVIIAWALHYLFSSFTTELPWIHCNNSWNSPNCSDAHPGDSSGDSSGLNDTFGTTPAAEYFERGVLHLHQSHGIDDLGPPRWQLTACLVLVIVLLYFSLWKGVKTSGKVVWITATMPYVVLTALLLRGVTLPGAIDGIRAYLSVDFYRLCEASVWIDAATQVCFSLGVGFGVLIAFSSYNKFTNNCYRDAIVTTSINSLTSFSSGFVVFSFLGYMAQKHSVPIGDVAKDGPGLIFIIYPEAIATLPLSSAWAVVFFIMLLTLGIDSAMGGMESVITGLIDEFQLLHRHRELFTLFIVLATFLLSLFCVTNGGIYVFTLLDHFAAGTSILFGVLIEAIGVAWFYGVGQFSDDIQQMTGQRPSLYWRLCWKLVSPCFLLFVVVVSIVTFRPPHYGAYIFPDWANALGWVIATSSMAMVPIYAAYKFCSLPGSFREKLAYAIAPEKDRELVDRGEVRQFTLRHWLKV

Question: With `CCOC(=O)C(c1ccccc1)C1CCCCN1` (racemic) as the molecule, how does the IC50 [1] read?
Answer: 319 nM

Question: What about the IC50 [2] of the same molecule?
Answer: > 10 µM

Question: And the IC50 [3]?
Answer: 480 nM

Question: What about the IC50 [4] of the same molecule?
Answer: 95 nM

Question: And the IC50 [5]?
Answer: 7.54 µM

Question: And the IC50 [6]?
Answer: > 7.2 µM

Question: What does the source list for `COC(=O)C(c1ccccc1)C1CCCCN1` (racemic) [METHYLPHENIDATE HYDROCHLORIDE]?
Answer: IC50 [3]: 51 nM; IC50 [5]: > 10 µM; IC50 [6]: 0.788 µM

Question: Which IC50 [1] does the source give for `CCOC(=O)[C@@H](c1ccccc1)[C@@H]1CCCCN1` (stereo in doubt; (-)-2) here?
Answer: 2700 nM

Question: And the IC50 [2]?
Answer: > 10 µM

Question: And the IC50 [3]?
Answer: > 10000 nM

Question: What about the IC50 [4] of the same molecule?
Answer: 1730 nM

Question: And the IC50 [5]?
Answer: > 9.5 µM

Question: What about the IC50 [6] of the same molecule?
Answer: > 10 µM

From ChEMBL document CHEMBL1143600, “Synthesis and pharmacology of ethylphenidate enantiomers: the human transesterification metabolite of methylphenidate and ethanol” (J Med Chem, 2005)
